According to ChEMBL document CHEMBL4002644, “Discovery of GBT440, an Orally Bioavailable R-State Stabilizer of Sickle Cell Hemoglobin” (ACS Med Chem Lett, 2017):
Activity calls are given as the source filed them. The calls are words filed in the database; no cut-off is given here.

Key:
[1] = test system: Hemoglobin HbA (Homo sapiens), P69905+P68871 [E7V]; assay: (§1) Induction of R-state stabilization of Hb betaGlu6Val mutant in sickle disease patient purified HbS/HbA mixture assessed as change from baseline of partial pressure of O2 at which HbS is 50% saturated with O2 at 30 uM preincubated for 45 mins followed by oxygenation for 10 mins and subsequent deoxygenation by hemoximetry relative to control
In short: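 Oxygen equilibrium curves were run on a Hemox Analyzer using Hb purified from sickle disease blood (an HbA/HbS mixture) at 25 μM. Compound was tested at 30 μM, or at 500 μM where noted. The read-out was the % change from baseline in the pO2 at which HbS is 50% saturated (Δp50).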

[2] = test system: Hemoglobin HbA (Homo sapiens), P69905+P68871 [E7V]; assay: (§2) Induction of R-state stabilization of Hb betaGlu6Val mutant in sickle cell disease transfused human whole blood assessed as change from baseline of partial pressure of O2 at which HbS is 50% saturated with O2 at 1 mM preincubated for 45 mins followed by 20 mins oxygenation/deoxygenation cycle by hemoximetry relative to control
In short: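 Whole blood from transfused SCD subjects, at 20% hematocrit (Hb 1 mM), was run with compound at 1 mM. Oxygen equilibrium curves were measured by hemoximetry. The value is the % change from baseline in the pO2 giving 50% O2 saturation (Δp50).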

[3] = species on record: Homo sapiens; assay: Induction of R-state stabilization of sickle cell Hb betaGlu6Val mutant purified from sickle cell patient assessed as inhibition of KH2PO4-induced polymerization by measuring change from baseline of delay time for onset of polymerization at 75 uM preincubated for 1 hr followed by deoxygenation for …; parameters: scale not given: the % may be the effect or the level left
[4] = test system: Blood; assay: Half life in Sprague-Dawley rat blood at 7.2 to 120 mg/kg, po by LC-MS/MS analysis; format: ADME, organism-based; conditions: in vivo
[5] = test system: Rattus norvegicus; assay: Dose normalized AUC (0 to infinity) in Sprague-Dawley rat at 7.2 to 120 mg/kg, po by LC-MS/MS analysis; format: ADME, organism-based; conditions: in vivo
In short: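 Rat oral PK: AUC(0–∞) divided by the oral dose, expressed as (ng·h/mL)/(mg/kg).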

[6] = test system: Hemoglobin HbA (Homo sapiens), P69905+P68871 [E7V]; assay: as §1, with “100” for “30”, “20” for “oxygenation for 10”, “oxygenation/deoxygenation cycle” for “and subsequent deoxygenation”
[7] = test system: Hemoglobin HbA (Homo sapiens), P69905+P68871 [E7V]; assay: as §2, with “sickle” for “sickle cell”, “patient purified HbS/HbA mixture” for “transfused human whole blood”, “5” for “1”

SMILES: COc1cc(C=O)c(OCc2cccnc2-c2ccnn2CCO)cn1
- Activity [1]: 32.7%
- Activity [2]: 64.7%
- Activity [3]: 105%

SMILES: COc1cc(C=O)c(OCc2cc3ccccc3nc2Cl)cn1
- Activity [1]: 4%

SMILES: COc1cc(C=O)c(OCc2cccnc2-c2c(C)cnn2C)cn1
- Activity [1]: 27.4%
- Activity [3]: 64.5%

SMILES: CC(C)n1nccc1-c1ncccc1COc1cnc(O)cc1C=O
- Activity [1]: 59.6%
- Activity [2]: 62.5%
- Activity [3]: 128%

SMILES: CC(C)n1nccc1-c1ncccc1COc1cccnc1C=O
- Activity [1]: 53.3%
- Activity [2]: 56.4%
- Activity [3]: 70.3%
- t1/2 [4]: 0.7 h
- AUC/dose [5]: 34.2 ng·h/mL/mg/kg

SMILES: Cc1ccc(OCc2cccnc2-c2ccnn2C(C)C)c(C=O)n1
- Activity [1]: 61.7%
- Activity [2]: 65.4%
- Activity [3]: 62.6%
- t1/2 [4]: 1.5 h
- AUC/dose [5]: 1710 ng·h/mL/mg/kg

SMILES: COC(=O)c1cc(COc2cnc(OC)cc2C=O)c2nccn2c1
- Activity [1]: 16.4%

SMILES: COc1ccc(OCc2cccn3ccnc23)c(C=O)c1
- Activity [1]: 33%
- Activity [6]: Active

SMILES: COc1cc(C=O)c(OCc2cnccc2-c2cn[nH]c2)cn1
- Activity [1]: 17.1%

SMILES: COc1cc(C=O)c(OCc2cncc(-c3ccn(C)n3)c2)cn1
- Activity [1]: 29.4%

SMILES: COc1cc(C=O)c(OCc2ccc3ccccc3n2)cn1
- Activity [1]: 43.2%

SMILES: COc1cc(C=O)c(OCc2nccc3ccccc23)cn1
- Activity [1]: 40.2%

SMILES: COc1cc(C=O)c(OCc2cccnc2-n2cccn2)cn1
- Activity [1]: 31.8%

SMILES: COc1cc(C=O)c(OCc2cncc(-c3ccnn3C)c2)cn1
- Activity [1]: 11.2%

SMILES: COc1cc(C=O)c(OCc2cc(C#N)cn3ccnc23)cn1
- Activity [1]: 3.5%

SMILES: COc1cc(C=O)c(OCc2cc(-c3ccn[nH]3)cn3ccnc23)cn1
- Activity [1]: 2.8%

SMILES: COc1cc(C=O)c(OCc2c(-c3cc[nH]n3)ccn3ccnc23)cn1
- Activity [1]: 29.1%

SMILES: COCCOc1cc(C=O)c(OCc2cccnc2-c2ccnn2C(C)C)cn1
- Activity [1]: 55.9%
- Activity [2]: 68.9%
- Activity [3]: 77.8%
- t1/2 [4]: 1.5 h
- AUC/dose [5]: 1950 ng·h/mL/mg/kg

SMILES: COc1cc(C=O)c(OCc2ccnc3cccnc23)cn1
- Activity [1]: 23.1%

SMILES: O=Cc1ccc(CO)o1
- Activity [7]: Active

SMILES: CC(C)n1nccc1-c1ncccc1COc1cnc(OC(F)F)cc1C=O
- Activity [1]: 43.1%
- Activity [2]: 49.7%
- Activity [3]: 73.1%

SMILES: COc1cc(C=O)c(OCc2cc3ccccc3nc2-c2ccn[nH]2)cn1
- Activity [1]: 14.2%
